From the array DNA melting data of Ke et al. (doi:10.1101/2024.01.08.574731)

Columns and labels:
[1] = melting temperature; fluorescence melt of hairpins on a sequencing array, two-state fit, raised by 9.35 °C to match UV melts; conditions: sodium 0.088 M
Procedure, shortened: (§1)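 Library hairpins on a sequenced MiSeq flow cell carried annealed Cy3 and quencher oligos, and their Cy3 fluorescence was imaged in 50 mM Na-HEPES pH 8.0 with 25 mM NaCl, in 2.5 °C steps up to 60 °C. Signals were normalised to Cy3 before quenching and to control constructs. Melting temperature and folding enthalpy were obtained from bootstrapped two-state fits, combined by inverse-variance weighting across four replicates, and the fitted temperatures were then raised by 9.35 °C to match UV melts.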

[2] = folding enthalpy; higher = less favourable; fluorescence melt of hairpins on a sequencing array, two-state fit; conditions: sodium 0.088 M
Procedure, shortened: as §1

Sequence | Tm [1] | folding enthalpy [2]
GCGGAGCGAAAGCTATGC ((..(((....)))..)) | 44.5 °C | -16.5 kcal/mol
GGTTTCGAAAGAATTACC ((((((....)))..))) | 27.9 °C | -14.2 kcal/mol
GCCTCAACGAAAGTTGGC (((..(((....)))))) | 42.9 °C | -12.4 kcal/mol
GATCCAAATTTGGATC ((((((....)))))) | 52.9 °C | -36.1 kcal/mol
GCACTTGGAAACGAGTGC (((((.(....).))))) | 54.1 °C | -54.9 kcal/mol
GCAGGCGGAAACACCCGC ((.((.(....).)).)) | 36.1 °C | -12.6 kcal/mol
GATCAGCCACTGATC ((((((...)))))) | 48.6 °C | -32 kcal/mol
GATTGCGAAAGCATTATC ((((((....)))..))) | 26.6 °C | -11.2 kcal/mol
GAGCAGGGAAACCTACTC (((.(((....))).))) | 39.5 °C | -22.1 kcal/mol
GTTCTTGGAAACAAGGAC ((.((((....)))).)) | 44.6 °C | -23.9 kcal/mol
GTATCGGGAAACCGATAC (((((((....))))))) | 62.2 °C | -42.3 kcal/mol
GCCAGTCCGAAAGGAGGC (((..(((....)))))) | 44.4 °C | -22.1 kcal/mol
GATGGCCGAAAGGCTATC (((.(((....))).))) | 57.5 °C | -27.8 kcal/mol
GAGTCCGGAAACGGGTTC ((..(((....)))..)) | 33.6 °C | -16.1 kcal/mol
GGCCTTCGAAAGAACGCC (((.(((....))).))) | 44.4 °C | -30.7 kcal/mol
GGGAATGGAAACGTTTCC ((.((.(....).)).)) | 34.3 °C | -15.3 kcal/mol
GACAGCGAAAGCTTAGTC ((((((....)))..))) | 38.1 °C | -19 kcal/mol
GCTCCGGGAAACCGGGGC ((.((((....)))).)) | 63.8 °C | -43 kcal/mol
GGTTTCGAAAGAATACC ((((((....))).))) | 38 °C | -25.6 kcal/mol

Sequence | Tm [1] | folding enthalpy [2]
GCACAGGGAAACCTGCAC (..((((....))))..) | 28.4 °C | -10.3 kcal/mol
GATCCCCTATGGGATC ((((((....)))))) | 60.8 °C | -36.9 kcal/mol
GCTTATCGAAAGATCAGC (((.(((....))).))) | 44 °C | -25.3 kcal/mol
GATAGAGGAAACTCTACC (.(((((....))))).) | 23.5 °C | -12.6 kcal/mol
GGCCTCGAAAGAGCAGCC ((((((....)))..))) | 47.6 °C | -22.3 kcal/mol
GAGCTGGGAAACTAGCTC (((((.(....).))))) | 52.5 °C | -38.7 kcal/mol
GCCGCGCGAAAGCGACGC ((..(((....)))..)) | 55.1 °C | -11.9 kcal/mol
AGAACGAAAGTTCT (((((....))))) | 53.1 °C | -19.9 kcal/mol
GCGGCGACGAAAGTCCGC (((..(((....)))))) | 55.6 °C | -17.8 kcal/mol
GATCCTCTTGAGGATC ((((((....)))))) | 61.3 °C | -41 kcal/mol
GCACAGGAAACTGTGC ((((((....)))))) | 67 °C | -36.1 kcal/mol
GCGAGCGTCGC ((((...)))) | 60 °C | -10.2 kcal/mol
GTAATAGCGAAAGCTTAC (((..(((....)))))) | 30.2 °C | -12.6 kcal/mol
GATCCCAGGGGGATC ((((((...)))))) | 67 °C | -34.7 kcal/mol
GACGATGGAAACATTGTC (((.(((....))).))) | 47.1 °C | -35.2 kcal/mol
GCTCCCGGAAACGAGAGC ((((.((....)).)))) | 49.2 °C | -36.5 kcal/mol
GGGTCGGCGAAAGCCCCC (((..(((....)))))) | 46.1 °C | -13.9 kcal/mol
GGTTTTGAAAAAAACC ((((((....)))))) | 51.5 °C | -26.5 kcal/mol
GCAAGCGAAAGCTTTTGC ((((((....)))..))) | 42.2 °C | -12.8 kcal/mol
